Measured values reported in ChEMBL document CHEMBL2311366, “MMP inhibition by barbiturate homodimers” (Bioorg Med Chem Lett, 2013).
pIC50: −log10 of the molar value. Calls of active or inactive are those of the source. The rule behind the calls is not given here.

How the values were obtained:
[1] = target: Collagenase 3 (Homo sapiens, UniProt P45452); experiment: Inhibition of human recombinant MMP-13 after 45 mins by fluorogenic assay
Outline: (§1)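 Human recombinant enzymes in a fluorogenic activity assay. Test concentrations 0.01–10,000 nM, 45 min incubation. IC50 reported as mean SEM of at least three independent experiments.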

[2] = target: Neutrophil collagenase (Homo sapiens, UniProt P22894); experiment: Inhibition of human recombinant MMP-8 after 45 mins by fluorogenic assay; outline: as §1
Neutrophil collagenase, sequence (P22894 whole entry): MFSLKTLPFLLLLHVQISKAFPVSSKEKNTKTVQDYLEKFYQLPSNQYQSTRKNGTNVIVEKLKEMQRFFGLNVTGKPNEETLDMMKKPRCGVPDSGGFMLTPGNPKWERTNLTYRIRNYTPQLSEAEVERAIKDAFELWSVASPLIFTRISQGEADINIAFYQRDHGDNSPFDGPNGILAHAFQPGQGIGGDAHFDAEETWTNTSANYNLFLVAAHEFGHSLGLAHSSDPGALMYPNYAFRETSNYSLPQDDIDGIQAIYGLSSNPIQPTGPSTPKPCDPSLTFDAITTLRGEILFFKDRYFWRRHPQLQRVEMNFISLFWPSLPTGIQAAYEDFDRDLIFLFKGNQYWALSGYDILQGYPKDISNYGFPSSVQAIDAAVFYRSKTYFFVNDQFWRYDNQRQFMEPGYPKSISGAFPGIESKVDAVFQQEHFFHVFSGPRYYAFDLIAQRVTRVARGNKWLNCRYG

[3] = target: T1, Interstitial collagenase (Homo sapiens) (UniProt P03956); experiment: Inhibition of human recombinant MMP-1 at 10 uM after 45 mins by fluorogenic assay
T1 sequence (whole entry): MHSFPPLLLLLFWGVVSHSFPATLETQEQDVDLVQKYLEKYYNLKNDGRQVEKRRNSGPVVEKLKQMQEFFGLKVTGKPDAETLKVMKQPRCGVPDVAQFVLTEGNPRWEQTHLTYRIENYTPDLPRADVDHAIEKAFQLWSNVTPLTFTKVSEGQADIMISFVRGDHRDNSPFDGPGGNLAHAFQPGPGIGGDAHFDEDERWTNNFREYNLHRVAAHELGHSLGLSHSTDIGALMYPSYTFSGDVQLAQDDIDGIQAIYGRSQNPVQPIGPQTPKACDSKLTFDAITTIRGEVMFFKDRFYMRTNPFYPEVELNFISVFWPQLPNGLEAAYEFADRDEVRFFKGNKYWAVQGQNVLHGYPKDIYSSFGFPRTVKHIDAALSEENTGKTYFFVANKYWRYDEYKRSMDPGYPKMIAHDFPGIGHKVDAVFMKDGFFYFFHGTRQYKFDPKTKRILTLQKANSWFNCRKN

[4] = Metabolic stability in human duodenal fluid assessed as compound remaining at 6 hrs; assay type: ADME; conditions: read-out: Stability
Outline: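 Incubation at 37 °C in simulated human duodenal fluid. Remaining compound was measured by RP HPLC as a function of time.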

Structure (SMILES)	pIC50 [1]	pIC50 [2]	inhibition [3]	remaining at 6 h [4]
O=C1NC(=O)C(c2ccc(Oc3ccccc3)cc2)(N2CCCN(C(=O)CCCCCCCCCCCCCCCCCCCCC(=O)N3CCCN(C4(c5ccc(Oc6ccccc6)cc5)C(=O)NC(=O)NC4=O)CC3)CC2)C(=O)N1	6.65	6.79	inactive	–
O=C1NC(=O)C(c2ccc(Oc3ccccc3)cc2)(N2CCCN(C(=O)CCCCCCC(=O)N3CCCN(C4(c5ccc(Oc6ccccc6)cc5)C(=O)NC(=O)NC4=O)CC3)CC2)C(=O)N1	6.81	7.06	inactive	–
O=C1NC(=O)C(c2ccc(Oc3ccccc3)cc2)(N2CCCN(C(=O)CCCC(=O)N3CCCN(C4(c5ccc(Oc6ccccc6)cc5)C(=O)NC(=O)NC4=O)CC3)CC2)C(=O)N1	6.79	7.07	inactive	> 50%
O=C1NC(=O)C(c2ccc(Oc3ccccc3)cc2)(N2CCCN(C(=O)CCCCCCCCC(=O)N3CCCN(C4(c5ccc(Oc6ccccc6)cc5)C(=O)NC(=O)NC4=O)CC3)CC2)C(=O)N1	6.97	7.04	inactive	–
O=C1NC(=O)C(c2ccc(Oc3ccccc3)cc2)(N2CCCN(C(=O)CCCCC(=O)N3CCCN(C4(c5ccc(Oc6ccccc6)cc5)C(=O)NC(=O)NC4=O)CC3)CC2)C(=O)N1	7.64	7.22	inactive	–
O=C1NC(=O)C(c2ccc(Oc3ccccc3)cc2)(N2CCCN(C(=O)CCCCCCCCCCC(=O)N3CCCN(C4(c5ccc(Oc6ccccc6)cc5)C(=O)NC(=O)NC4=O)CC3)CC2)C(=O)N1	6.98	6.90	inactive	–
CCCC(=O)N1CCCN(C2(c3ccc(Oc4ccccc4)cc3)C(=O)NC(=O)NC2=O)CC1	–	–	inactive	–
O=C1NC(=O)C(c2ccc(Oc3ccccc3)cc2)(N2CCCN(C(=O)CCCCCC(=O)N3CCCN(C4(c5ccc(Oc6ccccc6)cc5)C(=O)NC(=O)NC4=O)CC3)CC2)C(=O)N1	6.19	6.93	inactive	–
O=C1NC(=O)C(c2ccc(Oc3ccccc3)cc2)(N2CCCN(C(=O)CCC(=O)N3CCCN(C4(c5ccc(Oc6ccccc6)cc5)C(=O)NC(=O)NC4=O)CC3)CC2)C(=O)N1	7.96	7.36	inactive	–
O=C1NC(=O)C(c2ccc(Oc3ccccc3)cc2)(N2CCCN(C(=O)CCCCCCCCCCCCC(=O)N3CCCN(C4(c5ccc(Oc6ccccc6)cc5)C(=O)NC(=O)NC4=O)CC3)CC2)C(=O)N1	7.15	6.66	inactive	–
O=C1NC(=O)C(c2ccc(Oc3ccccc3)cc2)(N2CCCN(C(=O)c3ccc(C(=O)N4CCCN(C5(c6ccc(Oc7ccccc7)cc6)C(=O)NC(=O)NC5=O)CC4)cc3)CC2)C(=O)N1	7.64	7.34	inactive	–
O=C1NC(=O)C(c2ccc(Oc3ccccc3)cc2)(N2CCCN(C(=O)CCCCCCCCCCCCCCC(=O)N3CCCN(C4(c5ccc(Oc6ccccc6)cc5)C(=O)NC(=O)NC4=O)CC3)CC2)C(=O)N1	6.87	6.55	inactive	–
O=C1NC(=O)C(c2ccc(Oc3ccccc3)cc2)(N2CCCN(C(=O)CCCCCCCC(=O)N3CCCN(C4(c5ccc(Oc6ccccc6)cc5)C(=O)NC(=O)NC4=O)CC3)CC2)C(=O)N1	7.36	7.01	inactive	–
CCCCCCCCCCCCCC(=O)N1CCCN(C2(c3ccc(Oc4ccccc4)cc3)C(=O)NC(=O)NC2=O)CC1	–	–	inactive	–
